CHOP inhibitor – blocks CHOP induction under ER stress; CHO-K1 CHOP-promoter luciferase, tunicamycin-induced, 15-18 h; inhibition, % at 10 µM; 220,000 compounds, 3.8% hits;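 active means compounds that reduced the stress-induced luciferase reporter signal by more than about 70% of percent inhibition, limit read from the data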;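 further: 0% = tunicamycin plus vehicle and 100% = wells without tunicamycin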
XBP1 UPR activ – activators of adaptive arm of unfolded protein response (XBP1); CHO-XBP1 luciferase reporter, IRE1-XBP1 UPR activation, luminescence; percent of tunicamycin response, DMSO as zero; activation, % at 20 µM; 330,000 compounds, 0.33% hits;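 active means versus positive control, 20 µM dose yields 30% or more activation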;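 further: 100% = tunicamycin at 10 µg/mL and 0% = DMSO only wells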
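Material – CHO cell line with stable XBP1 luciferase reporter · Buffer or medium – F12 plus 10% FBS · Compound – single point, 20 µM final compound, 1% DMSO · Schedule – 16-18 h cell attachment at 37 °C, then 6 h compound exposure · Signal – Steady-Glo luminescence read · Benchmarks – high control tunicamycin 10 µg/mL final, low control DMSO vehicle only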
CHOP UPR activ – activators of apoptotic arm of unfolded protein response (CHOP); 330,000 compounds, 0.34% hits; AID 449763; activation, % at 10 µM; CHO-CHOP luciferase reporter, UPR activation, luminescence; percent of tunicamycin response over DMSO baseline;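 active means at 10 µM dose, activation of 40% or more, normalized to positive control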;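 further: 100% = tunicamycin at 10 µg/mL and 0% = DMSO alone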
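Dosing – one dose, 10 µM in 0.5% DMSO · System – CHO-CHOP cells, stable luciferase reporter of PERK-eIF2a-CHOP signalling · Input – 500 cells/well · Control set – tunicamycin 10 µg/mL final as positive, DMSO-only wells as negative · Timing – 6 h compound treatment, 37 °C · Measure – % activation vs tunicamycin · Technique – luminescence read with Steady-Glo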
Bfl-1 A1 inh – inhibitors of the anti-apoptotic protein A1, read as caspase activation; MEF A1-2A-BIM cells, Caspase-Glo 3/7 luminescence, 3 h; percent of clofoctol response, vehicle zero; caspase activation, % (test concentration not listed); 330,000 compounds, 0.066% hits;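 active means over half of replicate activation scores above 10%, or exactly half above 10 with the replicate mean above 10; inconclusive means replicate mean below 10 yet half the replicates above 10; inactive means over half of replicates below 10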
CHOP confirm – confirmation of CHOP induction inhibitors; shares compounds with CHOP inhibitor; CHO-CHOP promoter luciferase reporter, tunicamycin-induced, luminescence; inhibition, % at 10 µM; 2,100 compounds, 45% hits; AID 504437;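 active means mean of three repeat readings of reporter signal inhibition above a set limit, cut at about 70% in these data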;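 further: 0% = tunicamycin plus vehicle and 100% = wells lacking tunicamycin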
Starred values were filed as active, the others as inactive; ? = inconclusive; / = no result shown. Shown is part of a subset that was picked to be rich in hits.

SMILES	CHOP inhibitor	XBP1 UPR activ	CHOP UPR activ	Bfl-1 A1 inh	CHOP confirm
O/N=C(\c1ccc(Cl)cc1Cl)c1ncc(C(F)(F)F)cc1Cl	107*	-1	-3	0	111*
O=C(CCCOc1ccc(Cl)cc1Cl)N/N=C/c1ccccc1	-12	-3	-1	0	/
Cc1ccc(C)c(OCc2ccc(C(=O)N3N=C(C(F)F)CC3(O)C(F)F)o2)c1 (stereo not given)	108*	-6	-1	0	120*
CCOC(=O)c1ccc(NC(=O)CCc2nc(-c3cccc(C)c3)no2)cc1	98*	2	-1	-1	45
Cc1cc(NC(=O)c2sc(Nc3ccc(F)c(Cl)c3)nc2N)no1	100*	0	2	0	-32
COCCn1c(=NC(=O)c2sc3ccccc3c2Cl)sc2cc(S(N)(=O)=O)ccc21	75*	-1	-1	0	/
CCOc1ccc(NC(=O)CSc2nc3ccccc3nc2N2CC(C)OC(C)C2)cc1 (stereo not given)	/	-2	-1	-1	/
S=c1[nH]c2ccc3ccccc3c2[nH]1	9	4	1	1	/
CCOc1ccc(/C=C2\SC(=S)N(C(C(=O)O)c3ccccc3)C2=O)cc1OC (stereo not given)	20	-1	1	0	/
COC(=O)[C@]1(C)N[C@H](CN(C)S(=O)(=O)c2ccc(-c3ccccc3)cc2)[C@@H]2C(=O)N(C)C(=O)[C@@H]21	/	-3	1	/	/
Cn1c(=O)n(Cc2ccc(F)cc2)c(=O)c2c1nc1n2CCCN1C1CCCCC1	103*	0	-3	-1	26
Oc1ccc(/C=N/Nc2cc(N3CCCC3)nc(N3CCCC3)n2)cc1	109*	25	4	0	14
COc1cc2c(cc1OC)C(c1ccccc1)N(C(=O)CCl)CC2 (stereo not given)	111*	-7	-3	1	117*
O=C(Nc1ccc(C(F)(F)F)cc1)c1cccnc1N1CCOCC1	-8	-1	1	-1	/
c1ccc2c(-c3c[nH]c4ccccc34)c3ccccc3nc2c1	98*	1	-1	-1	-18
Cc1cc(C)n2nc(SCC(=O)NC3CCCC(C)C3C)nc2n1 (stereo not given)	/	-2	-2	0	/
O=C(Oc1ccc2c(=O)c(Oc3ccc4ccccc4c3)coc2c1)c1cncc(Br)c1	-11	-1	1	-1	/
CNc1ccc(Br)cc(C(=O)/C=C/c2ccc(Cl)cc2Cl)c1=O	103*	-4	5	0	-30
O=[N+]([O-])c1ccc(N/N=C/c2c[nH]c3ccccc23)c(S(=O)(=O)Nc2ccc(Cl)cc2)c1	106*	-1	-1	1	61
CC1=C(C(=O)Nc2ccc(C)cc2C)C(c2cccc(Cl)c2)n2nc(C(=O)OC(C)C)nc2N1 (stereo not given)	106*	-4	1	0	118*
C/C(=N\NC(=O)COc1ccc(C(C)(C)C)cc1)c1ccc(N2CCOCC2)cc1	101*	8	0	1	92*
CCCCn1c(N)c(N(CC(C)C)C(=O)c2ccc(OCC3CCCO3)cc2)c(=O)[nH]c1=O (stereo not given)	/	1	0	0	/
COc1ccc(CNC(=O)COC(=O)c2ccc(S(=O)(=O)N3CCCCC3)cc2)cc1	/	-4	-1	0	/
CCC(C(=O)NC(CC(=O)O)c1ccc(Cl)cc1)c1ccccc1 (stereo not given)	/	0	2	0	/
COc1cc(/C=C2\CC/C(=C\c3cc(OC)c(O)c(OC)c3)C2=O)cc(OC)c1O	101*	-2	-4	0	101*
SMILES	CHOP inhibitor	XBP1 UPR activ	CHOP UPR activ	Bfl-1 A1 inh	CHOP confirm
ClC(Cl)(c1nnnn1-c1ccccc1)c1nnnn1-c1ccccc1	108*	/	/	-1	30
O=C(/C=C/c1cccc([N+](=O)[O-])c1)n1cnc2ccccc21	107*	-4	-4	/	116*
COc1ccc(CNC(=O)COC(=O)c2c(NC(C)=O)sc(C)c2C)cc1	/	1	-1	0	/
Cc1ccc(-c2nc(N)sc2-c2ccc(C)cc2)cc1	97*	/	/	/	114*
Cc1ccc(OCCOc2ccc(Br)cc2/C=N\NC(N)=O)cc1	103*	0	1	0	39
COc1cc(C(=O)O/N=C2\C=CC(=O)C(C)=C2)cc(OC)c1OC	108*	-8	-2	0	99*
Cc1noc(C)c1CSCC(=O)Nc1nc2ccc(S(C)(=O)=O)cc2s1	/	0	0	1	/
CCOC(=O)c1csc(NC(=O)Nc2cccc(Cl)c2)n1	98*	3	3	-1	38
Oc1ccc(N=Cc2ccc(O)c(O)c2)cc1	/	1	-1	0	/
COc1ccc(N2CCN(Cc3cc(=O)oc4cc(C)c(Cl)cc34)CC2)cc1	96*	6	4	1	37
O=C(COc1ccccc1F)Nc1nnc(C2CCCC2)s1	/	-3	3	0	/
CCCCC1=CC2=C(c3ccco3)C(=O)C(C)(OC(=O)c3ccc(OC)cc3)C(=O)C2=CN1C1CCCCC1 (stereo not given)	101*	0	0	-1	6
COc1ccccc1NC(CC(=O)c1ccccc1)C(=O)OCC(=O)c1ccc(C)cc1 (stereo not given)	12	-2	3	0	/
CN1CCN(CC(=O)N2CCn3c4c(c5cc(C6CCCCC6)ccc53)CCCC42)CC1 (stereo not given)	/	26	9	0	132*
O=C1Nc2ccc(Br)cc2/C1=C/C(=O)c1ccc2c(c1)OCO2	107*	25	19	?	-37
COc1ccc(N=Nc2cc(-c3ccccc3)ccc2O)cc1	/	-1	0	-1	/
CCN(CC)S(=O)(=O)c1cccc(NC(=O)Nc2cccc(C(F)(F)F)c2)c1	100*	8	10	0	124*
O=C1CN(C(=O)c2ccc(Br)o2)C(c2ccc(F)cc2)c2cc(Cl)ccc2N1 (stereo not given)	69	0	-2	1	/
CC(C)(C)C1CCc2onc(C(=O)Nc3cccc(O)c3)c2C1 (stereo not given)	109*	4	3	4	25
COc1ccc(CN(C)CC(=O)N(C)CC(=O)Nc2ccccc2Br)cc1F	/	-1	1	1	/
CCCCC1=CC2=C(c3ccco3)C(=O)C(C)(OC(=O)c3ccc(OC)cc3)C(=O)C2=CN1Cc1ccccc1 (stereo not given)	105*	-2	0	0	73*
CCN(CC)S(=O)(=O)c1ccc(Cl)c(NC(=O)c2ccccc2C)c1	-6	1	-1	0	/
COc1ccc(OC)c(CNC(=O)C2CCC(=O)N(CCCN3CCCC3=O)C2)c1 (stereo not given)	/	-2	-2	0	/
CC(=O)c1ccc(NC(=S)N2CCCC2)cc1	/	3	4	1	/
CCOc1ccc2nc(NC(=O)CC3Oc4ccccc4NC3=O)sc2c1 (stereo not given)	-6	-2	0	0	/
COc1ccc(C2=NN(c3ccccc3)C(c3cn(CCC(=O)O)nc3-c3ccccc3)C2)cc1 (stereo not given)	96*	-1	3	1	13
O=C1[C@H]2C(c3ccccc3)=NN(c3ccccc3)[C@H]2C(=O)N1c1ccccc1	59	-2	3	-1	/

Source: PubChem BioAssay
